{"source": "paper PMC12393906", "about": "(Molecular Therapy, 2025)", "key": {"mouse platelets [1]": {"tested_on": "mouse platelets", "assay": "Detection of intracellular ROS", "format": "cell-based", "conditions": "5 μM", "outline": "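Platelets from C57BL/6, WT control or Ero1α/β CKO mice were pretreated 20 min at 37°C with or without 0.1% DMSO vehicle or test compound. They were loaded with 1 μM DCF for 10 min, then stimulated 5 min with thrombin or CRP, or left unstimulated. DCF fluorescence was read by flow cytometry.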"}, "Amplex Red assay": {"assay": "Amplex Red assay", "format": "biochemical", "conditions": "Figure 1M, concentration not given"}, "mouse platelets [2]": {"tested_on": "mouse platelets", "assay": "Flow cytometry of P-selectin exposure and αIIbβ3 integrin activation", "format": "cell-based", "outline": "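Washed mouse platelets (2 × 10^8/mL in HEPES-Tyrode; C57BL/6 or Ero1α/β-null) were pretreated 20 min at 37°C with 0.1% DMSO vehicle or test compound. Agonist was added for 5 min at 37°C. Cells were stained 15 min with labelled anti-P-selectin or JON/A (activated αIIbβ3) and read by flow cytometry as geometric mean fluorescence intensity.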"}, "C57BL/6 mice [3]": {"tested_on": "C57BL/6 mice", "assay": "Intravital microscopy, laser-induced cremaster arteriolar injury", "format": "in vivo, mouse", "conditions": "iv 0.3 μg/g BW 10 min before IVM", "outline": "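Male mice (8–12 weeks) were anaesthetised with ketamine/xylazine ip. The cremaster was exteriorised and superfused with 37°C bicarbonate-buffered saline. Vehicle (1% DMSO) or test compound (0.3 μg/g BW) was given iv, and 10 min later DyLight 649 anti-CD42c (0.1 μg/g BW) was given. Laser ablation injured 3–4 arterioles per mouse. Median integrated platelet fluorescence was tracked over time, using […] per group.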"}, "human platelets [4]": {"tested_on": "human platelets", "assay": "Platelet aggregation assay and ATP secretion", "format": "cell-based", "conditions": "1 μM; 0.015 U/ml thrombin or 0.05 µg/ml CRP", "outline": "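Washed human platelets, isolated from ACD blood with PGE1 washes and resuspended in HEPES-Tyrode, were pretreated 20 min at 37°C with 0.1% DMSO vehicle or test compound. After agonist addition, aggregation and ATP secretion were recorded in a lumi-aggregometer at 37°C, stirring at 1,000 rpm.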"}, "human platelets [5]": {"tested_on": "human platelets", "assay": "Ca2+ mobilization", "format": "cell-based"}, "pancreatic islet cells": {"tested_on": "pancreatic islet cells", "assay": "Glucose-stimulated insulin secretion and insulin content", "format": "cell-based, mouse", "conditions": "1 or 5 μM; high glucose (16.7 mM)", "outline": "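Islets were isolated by bile-duct perfusion of type V collagenase (0.45 mg/mL), handpicked and cultured overnight in RPMI/10% FCS. They were exposed 3 h in KRBH (pH 7.4) to 2.8 mM or 16.7 mM glucose, ± vehicle (0.1% DMSO) or 1 or 5 μM test compound. Ten islets per group then had 1 h in low glucose, then 1 h at 37°C under the same conditions, in technical duplicates. Supernatant insulin and acid-ethanol-extracted content were measured by ELISA.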"}, "mouse platelets [6]": {"tested_on": "mouse platelets", "assay": "Ca2+ mobilization", "format": "cell-based", "conditions": "thrombin, A23187 or thapsigargin", "outline": "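Mouse platelets were preincubated 20 min with vehicle (0.1% DMSO) or test compound, then loaded with FLIPR Ca2+ 5 dye for 30 min at 37°C in the dark. Release was triggered by 0.02 U/mL thrombin, 0.5 μM A23187 or 5 μM thapsigargin, and influx by adding 2 mM CaCl2. Fluorescence was read at ex 485/em 525 nm and reported as area under the curve (RFU).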"}, "C57BL/6 mice [7]": {"tested_on": "C57BL/6 mice", "assay": "FeCl3-induced carotid arterial thrombosis", "format": "in vivo, mouse", "conditions": "for time to occlusion (TTO): iv 0.3 μg/g BW", "outline": "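Male and female mice, 8–12 weeks, were anaesthetised with ip ketamine/xylazine. A 2 × 2 mm filter disc carrying 1.2 μL of 7 or 10% FeCl3 was placed on the carotid artery for 2 min. Flow was monitored by Doppler flow meter. TTO was the time from disc removal to stable occlusion (no flow for 5 min).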"}, "C57BL/6 mice [8]": {"tested_on": "C57BL/6 mice", "assay": "tMCAO-induced ischemic stroke", "format": "in vivo, mouse", "conditions": "iv 0.3 μg/g BW after 1 h tMCAO; 23 h reperfusion", "outline": "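Male mice, 10–12 weeks, were anaesthetised with 1.2%–1.5% isoflurane in oxygen and given buprenorphine-ER 0.1 μg/g ip. After 1 h MCA occlusion the filament was withdrawn to restore flow. Vehicle (1% DMSO) or test compound was then given iv. After 23 h reperfusion, Bederson score, grip strength and infarct volume were assessed.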"}, "C57BL/6 mice [9]": {"tested_on": "C57BL/6 mice", "assay": "Ex vivo platelet activation after intravenous injection", "format": "in vivo, mouse", "conditions": "iv 0.3 μg/g BW; blood collected 10 min later", "outline": "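C57BL/6 mice (8–12 weeks, both sexes) received iv vehicle (1% DMSO in saline) or test compound at 0.3 μg/g BW. Blood was drawn 10 min later and washed platelets were isolated. Platelets were stimulated with agonist for 5 min at 37°C and stained 15 min for P-selectin and activated αIIbβ3 (JON/A). Flow cytometry read-out was geometric mean fluorescence intensity.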"}, "mouse platelets [10]": {"tested_on": "mouse platelets", "assay": "CCL5/RANTES in platelet releasates", "format": "cell-based", "outline": "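Washed mouse platelets (5 × 10^8 cells/mL) were pretreated 20 min at 37°C with 0.1% DMSO vehicle or test compound. They were then stimulated 10 min with 0.01 U/mL thrombin or 0.05 μg/mL CRP. CCL5/RANTES in the collected supernatant was quantified by ELISA.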"}, "mouse blood": {"tested_on": "mouse blood", "assay": "Flow chamber assay on collagen-coated surfaces under arterial shear", "format": "cell-based", "conditions": "5 μM, 50 dyne/cm^2", "outline": "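Plates were coated with fibrillar type 1 collagen (100 μg/mL, 1 h, 37°C) and washed with PBS/0.05% BSA. ACD-anticoagulated blood was treated 15 min at 37°C with 0.1% DMSO vehicle or 5 μM test compound, then labelled with 1 μM DiOC6 for 5 min. After adding 6 mM CaCl2 and 3 mM MgCl2, blood was perfused at 50 dyne/cm2 (mouse blood: 2 min). Surface coverage and thrombus volume were measured by epifluorescence.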"}, "C57BL/6 mice [11]": {"tested_on": "C57BL/6 mice", "assay": "Complete blood counts after intravenous injection", "format": "in vivo, mouse", "conditions": "iv 0.3 μg/g BW; 10 min and 8 h after injection"}, "[12]": {"conditions": "at concentrations required to reduce ERO1α activity; cited from earlier work"}, "mouse platelets [13]": {"tested_on": "mouse platelets", "assay": "Serotonin secretion", "format": "cell-based", "conditions": "2.5 or 5 μM"}}, "data": [{"smiles": "O=C(O)c1cc(N2N=C(C(F)(F)F)/C(=C/c3ccc(-c4ccccc4)o3)C2=O)ccc1Cl", "note": "[EN460]", "values": [{"measurement": "agonist-induced DCF signal (ROS)", "setting": "mouse platelets [1]; after thrombin", "result": "reduced the signal"}, {"measurement": "ROS production in resting platelets", "setting": "mouse platelets [1]; no agonist", "result": "moderately increased ROS production"}, {"measurement": "inhibition of H2O2 activity", "setting": "Amplex Red assay", "result": "inhibits H2O2 activity"}, {"measurement": "P-selectin exposure and αIIbβ3 integrin activation", "setting": "mouse platelets [2]; 1-5 µM, low agonist: 0.01 U/mL thrombin, 0.025 μg/mL CRP, 0.5 μM U46619, 0.5 μM A23187, concentration-dependent", "result": "inhibited"}, {"measurement": "P-selectin exposure and αIIbβ3 integrin activation", "setting": "mouse platelets [2]; 2.5 or 5 μM, high agonist: thrombin 0.1 U/mL or CRP 0.2 μg/mL, weaker effect", "result": "still observed"}, {"measurement": "P-selectin exposure and αIIbβ3 integrin activation in resting platelets", "setting": "mouse platelets [2]; M6766 5 μM, EN460 2.5 or 5 μM, no agonist", "result": "appeared to enhance both events"}, {"measurement": "initial platelet adhesion at sites of laser injury", "setting": "C57BL/6 mice [3]", "result": "without affecting initial platelet adhesion"}, {"measurement": "platelet accumulation at sites of laser injury", "setting": "C57BL/6 mice [3]", "result": "significantly inhibited platelet accumulation"}, {"measurement": "platelet aggregation and ATP secretion", "setting": "human platelets [4]", "result": "had no effect"}, {"measurement": "thrombin-induced Ca2+ influx", "setting": "human platelets [5]; 0.5 μM", "result": "reduced thrombin-induced Ca^2+ influx"}, {"measurement": "Ca2+ release and influx", "setting": "human platelets [5]; 2 or 5 μM, activated human platelets", "result": "significantly inhibited both Ca^2+ release and influx"}, {"measurement": "insulin secretion or content", "setting": "pancreatic islet cells", "result": "did not reduce insulin secretion or content"}, {"measurement": "Ca2+ release and influx", "setting": "mouse platelets [6]; 0.25 or 0.5 μM", "result": "no or minimal inhibition"}, {"measurement": "Ca2+ release and influx", "setting": "mouse platelets [6]; 1 or 2.5 μM", "result": "significantly reduced both Ca^2+ release and influx"}, {"measurement": "carotid arterial thrombosis (time to occlusion)", "setting": "C57BL/6 mice [7]; 0.1 μg/g BW, 7% FeCl3", "result": "did not inhibit carotid arterial thrombosis"}, {"measurement": "time to occlusion (TTO)", "setting": "C57BL/6 mice [7]; 7% FeCl3", "result": "significantly prolonged the time to occlusion"}, {"measurement": "time to occlusion (TTO)", "setting": "C57BL/6 mice [7]; 10% FeCl3", "result": "did not affect TTO"}, {"measurement": "Bederson score", "setting": "C57BL/6 mice [8]", "result": "decreased the Bederson score"}, {"measurement": "grip strength", "setting": "C57BL/6 mice [8]", "result": "increased grip strength"}, {"measurement": "infarct volume", "setting": "C57BL/6 mice [8]", "result": "significantly reduced infarct volume"}, {"measurement": "P-selectin exposure and αIIbβ3 integrin activation following thrombin stimulation (ex vivo)", "setting": "C57BL/6 mice [9]", "result": "moderate but significant reduction"}, {"measurement": "CCL5 secretion in resting and activated platelets", "setting": "mouse platelets [10]; 5 μM", "result": "appeared to increase CCL5 secretion"}, {"measurement": "CCL5 secretion from activated platelets", "setting": "mouse platelets [10]; various concentrations (1-5 μM), thrombin", "result": "inhibits CCL5 secretion"}, {"measurement": "surface coverage and volume of platelet thrombi", "setting": "mouse blood", "result": "significantly reduced"}, {"measurement": "complete blood counts (CBCs)", "setting": "C57BL/6 mice [11]", "result": "did not alter CBCs"}, {"measurement": "thiol reactivity", "setting": "[12]", "result": "exhibits thiol reactivity"}, {"measurement": "serotonin secretion from resting platelets", "setting": "mouse platelets [13]; no agonist", "result": "enhanced serotonin secretion from resting platelets"}, {"measurement": "serotonin secretion from activated platelets", "setting": "mouse platelets [13]; thrombin or CRP", "result": "either enhancing or inhibiting secretion"}]}]}
